Measured values: ChEMBL document CHEMBL1765035, “Radiosynthesis and in vivo evaluation of 1-[18F]fluoroelacridar as a positron emission tomography tracer for P-glycoprotein and breast cancer resistance protein” (Bioorg Med Chem, 2011)

How the values were obtained:
[1] = Inhibition of human Pgp overexpressed in […]-MDR1 cells assessed as inhibition of R123 efflux after 60 mins; format: cell-based, MDCK-II; conditions: 1 h
Brain [2] = assay: Drug uptake in Sprague-Dawley rat brain at 33 +/- 3 MBq, iv administered 60 mins before 5 mg/kg, iv elacridar injection measured after 25 mins; format: ADME, organism-based; parameters: dose 5 mg/kg, route intravenous; conditions: in vivo
Procedure, shortened: (§1)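 Isoflurane-anaesthetised female Sprague Dawley rats (n=3, warmed about 38°C), femoral catheters. [18F] tracer given i.v. (33±3 MBq), followed by a dynamic 150 min microPET scan. […] Whole brain or humerus outlined on summation images; time-activity curves given as SUV (mean±SD).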

Brain [3] = assay: Drug uptake in Sprague-Dawley rat brain after 40 mins by reversed-phase HPLC; format: ADME, tissue-based; conditions: in vivo
Procedure, shortened: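 Same rat group (n=3) injected i.v. with [18F] tracer and sacrificed at 40 min. Brain washed with ice-cold H2O, homogenized in 0.9% NaCl and extracted with CH3CN. Supernatant diluted 1:1 with 0.1% TFA and analysed by reversed-phase HPLC with UV 257 nm and radioactivity detection. Value is unchanged tracer as % of total brain radioactivity.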

Brain [4] = assay: Drug uptake in Sprague-Dawley rat brain at 33 +/- 3 MBq, iv administered 60 mins before 5 mg/kg, iv elacridar injection measured after 0.9 to 1.3 mins; format: ADME, organism-based; parameters: dose 5 mg/kg, route intravenous; conditions: in vivo; procedure, shortened: as §1
[5] = Drug uptake in Sprague-Dawley rat humerus after 140 mins in presence of 5 mg/kg elacridar; format: ADME, organism-based; parameters: dose 5 mg/kg; conditions: in vivo; procedure, shortened: as §1
Plasma [6] = assay: Drug concentration in Sprague-Dawley rat plasma assessed as radiometabolites at 74 +/- 23 MBq after 10 mins by SPE assay relative to total plasma concentration; format: ADME, cell-free
Procedure, shortened: (§2)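 Female Sprague Dawley rats (n=3, isoflurane, no PET) given [18F] tracer i.v. (74±23 MBq). Blood drawn at 10, 20, 30 min and terminally at 40 min. Plasma centrifuged and run through SPE. Polar radiometabolites are counted as fractions 1+2 by gamma counter, as % of total plasma activity. At 40 min the MeOH fraction also went to reversed-phase HPLC.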

Plasma [7] = assay: Drug concentration in Sprague-Dawley rat plasma assessed as radiometabolites at 74 +/- 23 MBq after 20 mins by SPE assay relative to total plasma concentration; format: ADME, cell-free
Procedure, shortened: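 Female Sprague-Dawley rats (n=3) under isoflurane, given i.v. [18F]-tracer (74±23 MBq, 17.2±3.9 nmol or 37±10 μg/kg unlabelled) without PET imaging. Arterial blood was drawn at 10, 20 and 30 min, with a terminal sample at 40 min. Plasma was obtained by centrifugation (3000×g, 5 min) and run through solid-phase extraction. The plasma, H2O and MeOH fractions were gamma-counted. Polar radiometabolites (fractions 1+2) are given as % of total plasma activity.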

Plasma [8] = assay: Drug concentration in Sprague-Dawley rat plasma assessed as radiometabolites at 74 +/- 23 MBq after 30 mins by SPE assay relative to total plasma concentration; format: ADME, cell-free; conditions: 0.5 h; procedure, shortened: as §2
Plasma [9] = assay: Drug concentration in Sprague-Dawley rat plasma assessed as radiometabolites at 74 +/- 23 MBq after 40 mins by SPE assay relative to total plasma concentration; format: ADME, cell-free; procedure, shortened: as §2
[10] = Drug uptake in Sprague-Dawley rat humerus after 1.8 mins in presence of 5 mg/kg elacridar; format: ADME, organism-based; parameters: dose 5 mg/kg; conditions: in vivo, 0.03 h; procedure, shortened: as §1
[11] = Ratio of drug level in brain to blood in wild-type mouse; format: ADME, tissue-based
Procedure, shortened: (§3)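 Female FVB wild-type and Mdr1a/b(−/−)Bcrp1(−/−) mice (n=3 each), isoflurane-anaesthetised. [18F] tracer given via tail vein (6±1 MBq), 60 min dynamic microPET. Brain SUV at 50-60 min divided by whole-blood SUV; blood taken retro-orbitally at scan end and gamma-counted. Groups compared by 2-tailed t-test.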

Brain [12] = assay: Drug uptake in Sprague-Dawley rat brain at 33 +/- 3 MBq, iv administered 60 mins before 5 mg/kg, iv elacridar injection measured after 140 mins; format: ADME, organism-based; parameters: dose 5 mg/kg, route intravenous; conditions: in vivo; procedure, shortened: as §1
[13] = Ratio of drug level in brain to blood in Mdr1a/b(-/-)/Bcrp1(-/-) mouse; format: ADME, tissue-based; procedure, shortened: as §3
MDCK-II = conditions: Homo sapiens, 3.7 uM

**Q.** Which IC50 [1] does the source give for `COc1cc2c(cc1OC)CN(CCc1ccc(NC(=O)c3ccc([N+](=O)[O-])c4c(=O)c5cccc(OC)c5[nH]c34)cc1)CC2` here?
**A.** The IC50 was 1600 nM.

**Q.** Which IC50 [1] does the source give for `COc1cc2c(cc1OC)CN(CCc1ccc(NC(=O)c3ccc(Cl)c4c(=O)c5cccc(OC)c5[nH]c34)cc1)CC2` here?
**A.** Its IC50 is 3800 nM.

**Q.** With `COc1cc2c(cc1OC)CN(CCc1ccc(NC(=O)c3cc(Cl)cc4c(=O)c5cccc(OC)c5[nH]c34)cc1)CC2` as the compound, how does the IC50 [1] read?
**A.** Its IC50 is 1400 nM.

**Q.** For `COc1cc2c(cc1OC)CN(CCc1ccc(NC(=O)c3ccc([18F])c4c(=O)c5cccc(OC)c5[nH]c34)cc1)CC2`, which SUV (Brain [2]) is on record?
**A.** Its SUV is 0.14.

**Q.** What about the Drug uptake (Brain [3]) of the same compound?
**A.** The Drug uptake was 93%.

**Q.** What about the SUV (Brain [4]) of the same compound?
**A.** Its SUV is 0.46.

**Q.** What about the SUV [5] of the same compound?
**A.** Its SUV is 4.59.

**Q.** What about the Cp (Plasma [6]) of the same compound?
**A.** The Cp was 6%.

**Q.** And the Cp (Plasma [7])?
**A.** The Cp was 6%.

**Q.** And the Cp (Plasma [8])?
**A.** Its Cp is 12%.

**Q.** What about the Cp (Plasma [9]) of the same compound?
**A.** The Cp was 13%.

**Q.** And the SUV [10]?
**A.** Its SUV is 1.42.

**Q.** And the Kp [11]?
**A.** Its Kp is 1.5.

**Q.** What about the SUV (Brain [12]) of the same compound?
**A.** Its SUV is 1.14.

**Q.** And the Kp [13]?
**A.** Its Kp is 11.6.

**Q.** For `COc1cc2c(cc1OC)CN(CCc1ccc(NC(=O)c3cccc4c(=O)c5cccc(OC)c5[nH]c34)cc1)CC2`, which inhibition (MDCK-II) is on record?
**A.** The inhibition was 100%.

**Q.** For `COc1cc2c(cc1OC)CN(CCc1ccc(NC(=O)c3ccc(F)c4c(=O)c5cccc(OC)c5[nH]c34)cc1)CC2`, which IC50 [1] is on record?
**A.** Its IC50 is 1700 nM.

**Q.** For `COc1cc2c(cc1OC)CN(CCc1ccc(NC(=O)c3cc(F)cc4c(=O)c5cccc(OC)c5[nH]c34)cc1)CC2`, which IC50 [1] is on record?
**A.** The IC50 was 600 nM.
